Assay outcomes (PubChem BioAssay)
This is a sample that favours compounds with a hit; in the whole collection about 9.2% have one here.
Dynein transport – blocks dynein driven cargo transport along microtubules | hit rate 0.47% among 220,000 | 3617.4 mouse cells, GR-EGFP nuclear translocation imaging; test concentration mostly 20 µM; stimulated with dexamethasone, 1 µM; active compounds read low | z-score, hits read low;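 active = plate z-score of nuclear minus cytoplasmic receptor signal below a set negative limit, without overly bright fluorescence or cell loss, cut at about -3.5 in these data, passing the limit was not always enough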;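 note: z-score of nuclear minus cytoplasmic ring GR-EGFP intensity difference per well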
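medium = tetracycline-free induction medium containing charcoal-stripped FBS | probe or stimulus = dexamethasone, 1.0 µM final | timing = 48 h induction, then 1 h compound, then 30 min agonist, 37 °C | detection = automated 10x imaging of fixed Hoechst-stained cells | read-out basis = nuclear versus cytoplasmic GR-EGFP signal, averaged per well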
Autophagy HCS – autophagy modulation, high-content screen; calls only at 10 µM (by protocol); MEF GFP-LC3 puncta imaging; test concentration mostly 10 µM; hit rate 0.98% among 190,000;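 active = percentage of spot-positive cells more than 3 SD above its plate mean, without a fluorescence outlier flag or 80% toxicity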;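 note: spot-positive cell cutoff set from DMSO-treated cells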
HCT116 PTEN-null – suppresses growth of cells with PTEN deletion | AID 827 | hit rate 1.2% among 140,000 | viability, % at 10 µM | HCT116 PTEN-null viability, CellTiter-Glo, 60 h; active compounds read low;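 active = viability at or below a set limit, 4 SD under the median of all tested compounds, cut at about 3.7% in these data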;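 note: PTEN knockout HCT116 line with beta catenin targeted HCT116 as companion control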
HCT116 bCat-KO – beta-catenin-lacking colon tumor cell growth suppression; viability, % at 10 µM; AID 818; hit rate 1.5% among 140,000; HCT116 beta-catenin knockout viability, CellTiter-Glo, 60 h; active compounds read low;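 active = viability at or under a set limit, the compound median less 4 SD, cut at about 6% in these data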;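 note: 0% = Hyamine 1622 control at 20 µM and 100% = untreated cell control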
L major viab – inhibitors of Leishmania major promastigote growth; Leishmania major promastigotes, resazurin fluorescence viability; inhibition, % at 10 µM; hit rate 9% among 200,000; AID 1063; in the data active = inhibition above about 50%;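 note: promastigotes grown with compound for 44 hours at 28 °C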
* marks the source's active call; other numbers are inactive results; i = inactive; . = no result given; + = active, no number.

SMILES	Dynein transport	Autophagy HCS	HCT116 PTEN-null	HCT116 bCat-KO	L major viab
CCN1CCN(c2cc(C)c3cc(NC(=O)c4ccncc4)ccc3n2)CC1	0.64	i	75	77	65*
CCC(C)c1ccc(NC(=S)NCc2ccccc2OC)cc1 (centres undefined)	0.22	i	.	.	9
C=CCn1c(Cc2cccs2)nnc1SCC(=O)NCc1ccco1	-0.85	i	106	101	-9
COc1ccccc1NS(=O)(=O)c1cc(NC(=S)Nc2cc(C)cc(C)c2)ccc1Cl	1.2	i	82	87	41
Cc1ccc(/C=C/C(=O)c2c(C)nc3ccccn23)cc1	-0.42	i	13	10	28
Cc1cccn2c(=O)c(/C=C(\C#N)C(=O)NC3CCS(=O)(=O)C3)c(N3CCC(C)CC3)nc12 (centres undefined)	1.2	i	58	69	3
COc1cc(C(=O)NCc2nnc(SCC(=O)Nc3ccc4c(c3)OCO4)o2)cc(OC)c1OC	0.66	i	.	.	-3
CCN(CC)C(=O)CSc1nnc(CNc2ccc(F)cc2)o1	0.97	i	103	94	-3
CC1CCN(S(=O)(=O)c2ccc(C(=O)NCc3cccnc3)cc2)CC1	-0.29	i	.	.	5
O=C(N=Nc1c(O)[nH]c2ccc(Cl)cc12)c1cc(-c2cccs2)nc2ccccc12	0.54	i	82	76	52*
CCC(C)(C)NC(=S)Nc1ccc(-c2nc3ccc(C)cc3s2)cc1	1.5	i	89	92	75*
COc1ccc(C(=O)COc2cccc(NC(=O)c3ccco3)c2)cc1	-0.48	i	92	100	59*
CC(=O)Nc1sc(N)nc1-c1ccccc1	-0.75	+	93	81	34
O=C(Nc1nc(-c2ccccc2)cs1)C1CCCN(S(=O)(=O)c2cccc([N+](=O)[O-])c2)C1 (centres undefined)	-0.47	i	67	63	93*
Cc1onc(-c2c(F)cccc2Cl)c1C(=O)Nc1sc2c(c1C(N)=O)CCC2	-1.3	i	15	23	63*
Cc1ccc(Cn2nc(C)c(NC(=O)CCCn3nc([N+](=O)[O-])c(Cl)c3C)c2C)cc1	-0.15	i	85	82	8
COc1ccc(C2=CC(c3c(C)nn(-c4ccccc4)c3Cl)n3nnnc3N2)cc1OC (centres undefined)	-0.72	.	63	69	19
OC(COc1ccc2c(c1)OCO2)CN1CCc2ccccc2C1 (centres undefined)	-0.25	i	93	89	74*
CCc1ccc(-n2c(C)n[nH]c2=S)cc1	-0.76	i	.	.	-6
FC(F)(F)c1cccc(-c2noc(CN3CCOCC3)n2)c1	-1.8	i	109	94	-7
Cc1nc2cc(-c3ccccc3)nn2c(C)c1CCC(=O)NCc1ccco1	-0.21	i	95	96	2
OC(COc1ccc(CNCCc2ccc(C(F)(F)F)cc2)cc1)CN1CCCCC1 (centres undefined)	2.5	+	.	.	100*
CC(C)(C)C(=O)/C(=C\c1ccc([N+](=O)[O-])cc1)n1cncn1	-5.1*	+	1.6*	1.4*	100*
COc1ccc(NC(=O)c2ccc(CNc3c(N4CCCC4)c(=O)c3=O)cc2)cc1Cl	-0.41	.	.	.	.
Cc1ccc2nc(N/N=C/c3ccccc3C#N)nc(-c3ccccc3)c2c1	-0.64	i	30	21	62*
SMILES	Dynein transport	Autophagy HCS	HCT116 PTEN-null	HCT116 bCat-KO	L major viab
O=C(NCC(c1cccnc1)N1CCN(c2ccc(F)cc2)CC1)c1ccccc1 (centres undefined)	-0.85	i	80	105	89*
Cc1ccc(-n2c(SCC(=O)NCCN3C(=O)CSC3=O)nnc2-c2cccc(C)c2)cc1	-0.13	i	85	94	3
COc1cc(C(=O)OCc2ccc(C)cc2)cc(NC(=O)c2cccs2)c1OC	-0.52	i	88	87	55*
CSc1sc(C(=O)NC(=O)NCc2ccncc2)c(C)c1-c1ccon1	1.2	.	.	.	.
Cc1onc(-c2c(F)cccc2Cl)c1C(=O)Nc1cccc(Cn2cccn2)c1	-0.77	i	73	75	63*
COc1ccc(-n2c(C)cc(C(=O)CN3CCC(C)CC3)c2C)cc1	-0.65	i	.	.	92*
CC1(N(O)C=C2C=CC(=O)C=C2)CCCCC1=O (centres undefined)	-0.1	.	.	.	.
Cc1nc2cc(N3CCOCC3)c(NC(=O)C3CC3)cc2c(=O)n1Cc1ccccc1	-0.2	i	.	.	5
CC(NC(=O)c1ccccc1)C(=O)N/N=C/c1cccc([N+](=O)[O-])c1 (centres undefined)	0.39	i	.	.	5
COc1cc(/C=C(\NC(C)=O)C(=O)Nc2ccc(NC(C)=O)cc2)ccc1OC(C)=O	-0.2	i	103	103	57*
COc1ccccc1NS(=O)(=O)c1cc(NC(=O)c2cccs2)ccc1N1CCCCC1	0.048	i	75	72	43
COc1ccc2oc(=O)c(-c3nnc(NCc4ccco4)s3)cc2c1	0.44	+	3.8*	4.2*	45
CC(C)c1ccc(/C=N/Nc2cc(N3CCOCC3)nc(N3CCOCC3)n2)cc1	-0.031	i	47	37	15
COc1cc(OC)c(NS(=O)(=O)c2cccc(C(=O)OCC(=O)NCC3CCCO3)c2)cc1Cl (centres undefined)	-1.3	i	.	.	80*
Cn1cc(C(=O)N2CCc3ccccc3C2)c(=O)c2cc(S(=O)(=O)N3CCCCC3)ccc21	0.4	i	97	88	-3
CCOC(=O)N1CCC(NC(=O)C2CCN(C(=O)c3cc4oc(C)cc4n3Cc3c(F)cccc3Cl)CC2)CC1	2.3	i	.	.	75*
CCOc1cc(/C=N/O)ccc1OCc1ccc([N+](=O)[O-])cc1	-0.69	i	85	83	58*
Cc1cccc(C)c1NC(=S)N(CCN(C)C)C(C)c1ccccn1 (centres undefined)	-0.27	i	.	.	2
C/C=C/c1ccc(OCCCCNCc2ccco2)c(OC)c1	-0.0063	i	.	.	93*
COc1ccc2occ(C(C)=O)c2c1	1.3	i	100	95	-4
CN(C)CC/C=C1\c2ccccc2COc2ccccc21	0.0035	i	85	90	100*
COC(=O)c1c(C)cc(C)n2c1nc1ccccc12	0.27	i	96	92	39
CCC(C)N(C)C1CCN(C(=S)Nc2cccc(SC)c2)CC1 (centres undefined)	2.4	i	.	.	76*
C=C(C(=O)c1ccccc1)C(c1ccccc1)C(C)C(=O)c1ccccc1 (centres undefined)	-1.7	i	9	11	89*
CCc1cccc(CC)c1NC(=S)NCCc1c(C)[nH]c2ccc(C)cc12	-0.36	i	2.6*	6	53*
O=C(CN1C(=O)COc2ccccc21)NCCN1CCC(Cc2ccccc2)CC1	-0.43	i	77	68	67*
Cc1ccc(NS(=O)(=O)c2ccc(NC(=O)C(C)Sc3ccc(Cl)cc3)cc2)c(C)c1 (centres undefined)	0.35	i	47	63	92*
Cc1cc(NC(=O)CSc2nnc(C)n2-c2ccccc2C)no1	2.2	i	.	.	-7
Cc1cc(C)cc(NC(=O)CSc2ccc(-c3cccs3)nn2)c1	-0.29	i	86	83	72*
